Experimental findings from PubChem BioAssay are described below.

A word on the inhibition: it is the change of the read-out against control, counted positive when it falls.

Experiment [1] is described as follows: inhibitors of TNFa-induced NFkB p65 translocation, primary screen, imaging, HUVEC, MLSMR starter and 10KST1 sets (AID 438;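 active = inhibition above 20% together with a positive visual image hit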;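 also: compound added about 3h40 before a 20 min TNFalpha stimulation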;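 as to inhibition: signal is the nuclear over cytoplasmic p65 intensity ratio per well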). The note with it: HUVEC TNFa-induced p65 nuclear translocation; cell count: measured here: nuclei count (cytotoxicity indicator), at 2.08 µM; inhibition: at 2 µM, stronger effect = higher value, 0% TNFa-plus-vehicle, 100% no-TNFa wells.
A short description of experiment [2]: endothelial E-selectin expression blockers – imaging, HUVEC, immunofluorescence, MLSMR starter and 10KST1 sets, primary screen (AID 487;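 active = visually confirmed hit in the image check and inhibition above 20%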;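 as to inhibition: signal is fraction of cell area covered by stained E-selectin grains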;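 as to nuclei count: 100% = median nuclei count of all wells on the same plate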). The note with it: HUVEC TNFalpha-induced E-selectin immunofluorescence imaging, at 2 µM; inhibition: stronger effect = higher value; nuclei count: measured here: cell number, toxicity.
A short description of experiment [3]: Primary imaging screen for DUSP6 inhibitors that restore phospho-Erk in transfected HeLa cells, chemical complementation (AID 609;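 active = compounds giving at least 50% inhibition in the cell-based MKP-3 phosphatase rescue imaging test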;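 as to inhibition: phospho-Erk level distribution per well compared with pooled transfected vehicle control wells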). The note with it: HeLa MKP-3 transfected, phospho-Erk imaging KS statistic, at 10 µM, cells stimulated with TPA for 15 min.
Experiment [4] concerns the target Dual specificity protein phosphatase 6 (Homo sapiens) (UniProt Q16828). Described as above. The following applies: HeLa MKP-3 transfected, phospho-Erk imaging KS statistic; at 10 µM; stronger effect = higher value; cells stimulated with TPA for 15 min.
The target of experiment [5] is Voltage-gated potassium channel subunit beta-2 (Rattus norvegicus) (UniProt P62483). The experiment can be described thus: inhibitors of rat Kvbeta2 reductase activity – biochemical, NADPH fluorescence, primary screen (AID 622;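 active = fluorescence slope higher than the sample average by over 3 SD, cut at about -0.22 in these data, passing the limit was not always enough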;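 also: slope of raw intensity against log time taken from 70 to 1610 s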). The note with it: recombinant KvBeta, 4-cyanobenzaldehyde reduction, at 10 µM, stronger effect = higher value.
Chain of Voltage-gated potassium channel subunit beta-2 (Rattus norvegicus) (P62483 whole entry, looked up): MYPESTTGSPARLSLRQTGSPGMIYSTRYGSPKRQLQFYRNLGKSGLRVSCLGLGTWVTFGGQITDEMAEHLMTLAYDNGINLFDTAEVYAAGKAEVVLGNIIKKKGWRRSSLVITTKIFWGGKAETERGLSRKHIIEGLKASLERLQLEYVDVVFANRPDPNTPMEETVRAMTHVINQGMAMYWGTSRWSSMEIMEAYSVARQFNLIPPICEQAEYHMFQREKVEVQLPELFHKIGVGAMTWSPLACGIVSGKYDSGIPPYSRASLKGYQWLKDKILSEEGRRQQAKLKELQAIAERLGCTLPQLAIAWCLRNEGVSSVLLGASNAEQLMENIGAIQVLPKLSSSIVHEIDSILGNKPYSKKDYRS
Experiment [6] shares this target. Put plainly: enhancers of rat Kvbeta2 NADPH turnover – biochemical, NADPH fluorescence, primary screen (AID 623).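 Also: fluorescence intensity change per second fitted from 20 to 320 s.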 The note with it: Recombinant KvBeta, NADPH fluorescence decrease slope, 10 min; at 10 µM; stronger effect = lower value.
Experiment [7] has as its target Alpha-2C adrenergic receptor (Homo sapiens) (UniProt P18825). Put plainly: compounds altering alpha2C-coupled GIRK flux – cell-based, HEK293 alpha2C/GIRK1/2, thallium flux, primary screen (AID 624;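 active = fluorescence slope after compound addition differing from the mean of all screened samples at 99.7% confidence, in either direction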;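 also: slope of fluorescence ratio to pre-addition baseline per second over 15 to 24 s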). The note with it: thallium flux BTC fluorescence, at 10 µM, actives lie on both sides.
Experiment [8] in a line: inhibitors of larval lipid processing in zebrafish, primary screen, whole organism, PED6 fluorescence, gall bladder and intestine (AID 686;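 active = a full or partial loss of lipid-probe fluorescence in the fish gall bladder, intestine or both, judged by eye; inactive = no fluorescence loss, or compound toxic to the fish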;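 also: larvae 5 to 7 days old with five fish per well; signal comes from phospholipase A2 cleavage of quenched PED6 carried via bile; overnight exposure to compound and PED6 before scoring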). The following applies: Zebrafish larvae PED6 lipid processing, fluorescence scoring; screened at 20 µM (by protocol). A digest of the protocol:
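system = live zebrafish larvae aged 5-7 days, whole organism | probe or stimulus = ingested quenched lipid PED6 at 100 nM | doses = 20 µM single dose | timing = overnight exposure | detection = fluorescence microscopy with visual scoring of gall bladder and intestine | read-out = visual per-well fluorescence inhibition score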

The nature of experiment [9]: loss of swimming-algae plug formation – whole organism, Chlamydomonas reinhardtii, WT vs cilia-less mutant, absorbance, 96-well, primary screen (AID 463189;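 active = inhibition at or above 50% relative to wild type and mutant plate controls; inactive = inhibition below 50%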;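 also: 0% = wild type cc124 cells in DMSO and 100% = ciliumless bld1 mutant cells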). The following applies: Chlamydomonas reinhardtii gravitaxis, OD600 absorbance, 2 days; at 10 µM; stronger effect = higher value.
The mark [10] stands for this setting: measured here: cell density z-score.
Setting [11] is: measured here: nuclear c-Myc green intensity z-score.
[12] abbreviates: measured here: nuclear pErk red intensity z-score, stronger effect = higher value.

Active and inactive are the calls of the source.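 The calls were made as follows, unless noted: active = NADPH fluorescence slope more negative than the mean of all samples by about 3 SD, 99.7% confidence; inactive = the rest.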

Chain of Dual specificity protein phosphatase 6 (Homo sapiens) (Q16828 whole entry, looked up): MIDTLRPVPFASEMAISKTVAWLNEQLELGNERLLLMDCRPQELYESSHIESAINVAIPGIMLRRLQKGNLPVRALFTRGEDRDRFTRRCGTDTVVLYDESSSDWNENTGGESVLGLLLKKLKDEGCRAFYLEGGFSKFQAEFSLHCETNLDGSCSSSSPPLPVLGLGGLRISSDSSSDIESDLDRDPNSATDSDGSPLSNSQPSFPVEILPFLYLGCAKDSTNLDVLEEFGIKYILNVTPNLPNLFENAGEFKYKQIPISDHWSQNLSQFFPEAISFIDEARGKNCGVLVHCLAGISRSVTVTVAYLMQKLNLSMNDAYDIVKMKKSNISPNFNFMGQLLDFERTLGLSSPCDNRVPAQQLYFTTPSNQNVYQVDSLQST
Chain of Alpha-2C adrenergic receptor (Homo sapiens) (P18825 whole entry, looked up): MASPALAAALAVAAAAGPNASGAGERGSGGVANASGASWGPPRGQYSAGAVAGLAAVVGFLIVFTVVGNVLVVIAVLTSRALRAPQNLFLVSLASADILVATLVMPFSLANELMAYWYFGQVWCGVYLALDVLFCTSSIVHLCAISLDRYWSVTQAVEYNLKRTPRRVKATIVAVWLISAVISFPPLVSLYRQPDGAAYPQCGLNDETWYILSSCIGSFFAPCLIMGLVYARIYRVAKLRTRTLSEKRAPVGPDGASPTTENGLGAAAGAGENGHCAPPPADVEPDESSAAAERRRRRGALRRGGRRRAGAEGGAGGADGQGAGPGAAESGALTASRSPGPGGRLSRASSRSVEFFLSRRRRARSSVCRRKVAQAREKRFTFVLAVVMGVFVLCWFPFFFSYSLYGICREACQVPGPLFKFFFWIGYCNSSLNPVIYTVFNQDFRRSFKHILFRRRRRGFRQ

For the compound `CCOc1cccc(-c2nnc3sc(-c4ccco4)nn23)c1`, in experiment [1], the cell count was 668. For the same compound, the inhibition in experiment [1] was -1.9% (inactive); in [2], -152% (inactive); in experiment [4], -13.3% (inactive); in experiment [9], 18.3% (inactive). Further, the nuclei count in experiment [2] was 182%. In addition, the z-score was 0.882 in [3] (setting [10]), 2.36 in [3] (setting [11]) and -0.0575 in experiment [3] (setting [12]). Also, the fluorescence slope in [5] was -0.428 (inactive). In addition, the NADPH fluorescence slope in experiment [6] was -0.000142 (inactive). In [7], the slope is 0.00609 (inactive). For the same compound, the compound was called inactive in [8].

For the compound `COc1ccc(C(C)=O)cc1CSCCC(=O)O`, the cell count in experiment [1] was determined as 513. Moreover, the inhibition in experiment [1] was -1.6% (inactive); in experiment [2] it was -82.1% (inactive); in experiment [4], -5.26% (inactive); in experiment [9], 0.764% (inactive). Also, the nuclei count in experiment [2] is 175%. The values for the z-score in experiment [3] (setting [10]), in [3] (setting [11]) and in experiment [3] (setting [12]) were 1.45, -1.72 and -4.2, respectively. In experiment [5], the fluorescence slope was -0.349 (inactive). Moreover, the NADPH fluorescence slope in [6] is 1.8e-05 (inactive). The slope in experiment [7] is 0.00434 (inactive). In experiment [8], the call was inactive.

Regarding `Nc1nnc(CSc2ccc(Cl)cc2)s1`, the cell count in experiment [1] came to 605. For the same compound, the inhibition in [1] was -14% (inactive); in experiment [2], 33.5% (inactive); in [4] it was -7.86% (inactive); in [9], 6.7% (inactive). In [2], this compound showed a nuclei count of 171%. Also, the z-score in [3] (setting [10]) was 0.155; in experiment [3] (setting [11]) it was -0.0933; in experiment [3] (setting [12]) it was -0.139. In experiment [5], the fluorescence slope was -0.369 (inactive). Further, the NADPH fluorescence slope in experiment [6] was -4.8e-05 (inactive). For the same compound, in [7], the slope is 0.00734 (inactive). Further, the compound was called inactive in experiment [8].

For the compound `C=CCc1c(C)nc(SCCC)[nH]c1=O`, in [1], the cell count came out at 540. Besides, the inhibition in [1] was -10.1% (inactive); in [2], -102% (inactive); in experiment [4], 7.93% (inactive); in experiment [9], 18.7% (inactive). The same compound returned a nuclei count in experiment [2] of 135%. Further, the z-score was 0.611 in experiment [3] (setting [10]), -0.0505 in [3] (setting [11]) and -0.577 in experiment [3] (setting [12]). Moreover, in [5], the fluorescence slope is -0.486 (inactive). Also, the NADPH fluorescence slope in experiment [6] was -1.9e-05 (inactive). Further, the slope in experiment [7] was 0.0077 (inactive). For the same compound, in [8], the result was inactive.

For the compound `CC(=O)Nc1cccc(NC(=O)CSc2nc(C)c(C)c(C)c2C#N)c1`, in experiment [1], the cell count amounted to 546. Also, the inhibition in [1] is -8.2% (inactive); in [2], 28% (inactive); in experiment [4], -4.27% (inactive); in experiment [9], -2.25% (inactive). The nuclei count in experiment [2] is 174%. In addition, the z-score in [3] (setting [10]) is 0.636; in experiment [3] (setting [11]) it was 0.622; in experiment [3] (setting [12]) it was -1.1. The fluorescence slope in [5] was -0.4 (inactive). Also, the NADPH fluorescence slope in experiment [6] is -9.2e-06 (inactive). The slope in [7] is 0.0055 (inactive). The result in [8] was inactive.

As for `Cn1c(NCC(O)c2ccccc2)nc2c1c(=O)n(Cc1ccc(Cl)c(Cl)c1)c(=O)n2C` (centres undefined), the cell count in [1] was 669. The inhibition in experiment [1] is -6.1% (inactive); in experiment [2], -18.3% (inactive); in experiment [4] it was 6.04% (inactive); in experiment [9], 75.1% (active). In addition, the nuclei count in experiment [2] turned out to be 162%. The z-score was 0.306 in experiment [3] (setting [10]), 0.44 in experiment [3] (setting [11]) and 1.81 in experiment [3] (setting [12]). Moreover, in [5], the fluorescence slope is -0.518 (inactive). For the same compound, in experiment [6], the NADPH fluorescence slope was -3.6e-05 (inactive). Besides, in experiment [7], the slope is 0.00441 (inactive). Besides, the call in experiment [8] was inactive.

Take `COC(=O)c1ccc(Nc2cc(C)nc(-c3ccccc3O)n2)cc1`: the cell count in experiment [1] came out at 598. Moreover, the inhibition was -2.7% (inactive) in experiment [1], -66.3% (inactive) in experiment [2], 1.9e-07% (inactive) in [4] and 17.7% (inactive) in [9]. This compound also registered a nuclei count in experiment [2] of 140%. The figures for the z-score in [3] (setting [10]), in experiment [3] (setting [11]) and in experiment [3] (setting [12]) were 0.899, 0.0889 and -0.242, respectively. For the same compound, the fluorescence slope in experiment [5] was -0.106 (inactive). In addition, in [6], the NADPH fluorescence slope was 2.6e-07 (inactive). The slope in experiment [7] is 0.00449 (inactive). In addition, the compound was called inactive in experiment [8].

Consider `S=c1nc(-c2ccccc2)[nH]n1-c1ccccc1`, for which, in [1], the cell count was found to be 339. Besides, the inhibition was -3.4% (inactive) in experiment [1], -90.9% (inactive) in experiment [2], 11.4% (inactive) in experiment [4] and -5.69% (inactive) in experiment [9]. In experiment [2], the nuclei count stood at 110%. The z-score was 1.6 in experiment [3] (setting [10]), -1.83 in [3] (setting [11]) and -0.637 in [3] (setting [12]). The fluorescence slope in experiment [5] is -0.454 (inactive). For the same compound, the NADPH fluorescence slope in [6] was 3.3e-06 (inactive). Moreover, in [7], the slope was 0.0253 (active). Also, in experiment [8], the result was inactive.

Consider `C=CCOc1nc2c(c(=O)n(Cc3ccc(Cl)c(Cl)c3)c(=O)n2C)n1C`, for which the cell count in [1] was found to be 654. The inhibition in experiment [1] is 0.8% (inactive); in [2], -39.8% (inactive); in [4], -2.91% (inactive); in [9] it was -5.33% (inactive). In [2], this compound came in with a nuclei count of 140%. The z-score in experiment [3] (setting [10]) was 1.05; in experiment [3] (setting [11]), 1.15; in [3] (setting [12]), -1.45. The fluorescence slope in [5] is -0.492 (inactive). In experiment [6], the NADPH fluorescence slope is -0.000116 (inactive). Besides, the slope in experiment [7] was 0.00594 (inactive). Besides, the result in [8] was inactive.

As to `O=C(O)C(Cc1c[nH]c2ccccc12)NS(=O)(=O)c1cccc2nsnc12` (centres undefined), the cell count in experiment [1] came out at 564. Besides, the inhibition is -1.2% (inactive) in experiment [1], -96.3% (inactive) in experiment [2], 19.1% (inactive) in experiment [4] and -3.63% (inactive) in experiment [9]. The compound also displayed a nuclei count in experiment [2] of 160%. Also, the values for the z-score in [3] (setting [10]), in [3] (setting [11]) and in experiment [3] (setting [12]) were -0.832, -0.134 and 0.46, respectively. In [5], the fluorescence slope is -0.487 (inactive). The NADPH fluorescence slope in experiment [6] is -5.5e-05 (inactive). Besides, the slope in experiment [7] was 0.00789 (inactive). The outcome in [8] was inactive.

As to `CC1(C)Cc2c(C#N)c(NCCN3CCOCC3)nc(-c3ccco3)c2CO1`, the cell count in experiment [1] amounted to 579. Besides, the inhibition in [1] is -8.4% (inactive); in experiment [2], -62.4% (inactive); in experiment [4], 26.5% (inactive); in [9], 34% (inactive). Moreover, the nuclei count in experiment [2] is 149%. The z-score in experiment [3] (setting [10]) is 0.114; in experiment [3] (setting [11]), 1.74; in [3] (setting [12]), -1.62. Also, in experiment [5], the fluorescence slope was -0.295 (inactive). The NADPH fluorescence slope in [6] is -3e-06 (inactive). Moreover, in experiment [7], the slope is 0.00581 (inactive). Moreover, the compound was called inactive in experiment [8].

As to `CCOc1cccc(-c2nn3c(-c4ccccn4)nnc3s2)c1`, the cell count in experiment [1] is 649. Besides, the inhibition in experiment [1] was -3.2% (inactive); in [2], -78% (inactive); in experiment [4], -9.66% (inactive); in experiment [9] it was 23.8% (inactive). In experiment [2], the nuclei count was 150%. Further, the z-score in experiment [3] (setting [10]) is 0.204; in experiment [3] (setting [11]), -0.822; in experiment [3] (setting [12]) it was 0.934. Also, the fluorescence slope in experiment [5] was -0.427 (inactive). Further, in experiment [6], the NADPH fluorescence slope was -4.9e-05 (inactive). Besides, the slope in [7] is 0.00726 (inactive). In addition, in experiment [8], the call was inactive.

For `N#CC1=C(N)C(C#N)(C#N)[C@H](c2ccncc2)[C@H]2CN(C(=O)OCc3ccccc3)CC=C12`, the cell count in experiment [1] was 555. Also, the inhibition in experiment [1] was -9.5% (inactive); in experiment [2], -136% (inactive); in experiment [4], 20.3% (inactive); in [9], 7.4% (inactive). This compound displayed a nuclei count in experiment [2] of 192%. In addition, the z-score in experiment [3] (setting [10]) was -0.56; in experiment [3] (setting [11]) it was -0.0237; in experiment [3] (setting [12]), -0.0209. The fluorescence slope in experiment [5] was -0.271 (inactive). In addition, the NADPH fluorescence slope in [6] was -4.4e-06 (inactive). Moreover, the slope in experiment [7] was 0.00576 (inactive). Besides, the call in experiment [8] was inactive.
